Reference: ChEMBL document CHEMBL4130604, “Germacrane-Type Sesquiterpenoids with Antiproliferative Activities from Eupatorium chinense” (J Nat Prod, 2018)

How the values were obtained:
Assay type in all cases: functional, cell-based
MDA-MB-231 = assay: Antiproliferative activity against human MDA-MB-231 cells after 48 hrs by MTT assay; conditions: MDA-MB-231, 48 h
Procedure, shortened: (§1)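 Cytotoxicity was read by MTT method on human Caski cervical, MDA-MB-231 breast, CNE2 nasopharyngeal and HepG2 hepatocellular carcinoma lines. Mitomycin C served as positive control, and medium containing 0.1% DMSO was the negative control. IC50 values are reported in μM. Other details follow an earlier protocol.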

Ca-Ski = assay: Antiproliferative activity against human CaSki cells after 48 hrs by MTT assay; procedure, shortened: as §1
CNE-2 = assay: Antiproliferative activity against human CNE2 cells after 48 hrs by MTT assay; conditions: CNE-2, 48 h; procedure, shortened: as §1
HepG2 = assay: Antiproliferative activity against human HepG2 cells after 48 hrs by MTT assay; conditions: HepG2, 48 h; procedure, shortened: as §1

With CO[C@@]12[C@H](COC(N)=O)C3=C(C(=O)C(C)=C(N)C3=O)N1C[C@@H]1N[C@@H]12 [MITOMYCIN] the IC50 (MDA-MB-231) was 4.4 µM, the IC50 (Ca-Ski) was > 10 µM and the IC50 (CNE-2) was > 10 µM. The IC50 (HepG2) was > 10 µM.

C=C1C(=O)O[C@@H]2/C=C(/C)[C@@H](OC(C)=O)[C@H](OC(C)=O)/C=C(\C)C[C@@H](OC(=O)/C(=C\C)CO)[C@@H]12 was tested, and the IC50 (MDA-MB-231) was > 10 µM, the IC50 (Ca-Ski) was > 10 µM and the IC50 (CNE-2) was > 10 µM. For the same molecule, the IC50 (HepG2) was > 10 µM.

In the case of C=C1C(=O)O[C@@H]2/C=C(/C)[C@H](OC(C)=O)C/C=C(\C)C[C@@H](OC(=O)/C(=C\C)CO)[C@@H]12, the IC50 (MDA-MB-231) is reported as 3.3 µM, the IC50 (Ca-Ski) is reported as > 10 µM and the IC50 (CNE-2) is reported as > 10 µM. For the same molecule, the IC50 (HepG2) was 6.3 µM.

C=C1C(=O)O[C@@H]2/C=C(/CO)[C@@H](OC(C)=O)C/C=C(\C)C[C@@H](OC(=O)/C(=C\C)CO)[C@@H]12 was tested, and the IC50 (MDA-MB-231) was > 10 µM, the IC50 (Ca-Ski) was > 10 µM and the IC50 (CNE-2) was > 10 µM. It also gave an IC50 (HepG2) of 7.6 µM.

For C=C1C(=O)O[C@@H]2/C=C(/COC(C)=O)[C@@H](OC(C)=O)C/C=C(\C)C[C@@H](OC(=O)/C(C)=C/CO)[C@@H]12, the IC50 (MDA-MB-231) was > 10 µM, the IC50 (Ca-Ski) was > 10 µM and the IC50 (CNE-2) was > 10 µM. For the same molecule, the IC50 (HepG2) was > 10 µM.

With C=C1C(=O)O[C@@H]2/C=C(/C)[C@@H](OC(C)=O)C/C=C(\C)C[C@@H](OC(=O)/C(=C\C)CO)[C@@H]12 the IC50 (MDA-MB-231) was 0.8 µM, the IC50 (Ca-Ski) was > 10 µM and the IC50 (CNE-2) was > 10 µM. It also gave an IC50 (HepG2) of 3.6 µM.

In the case of C=C1C(=O)O[C@@H]2/C=C(/C)[C@@H](OC(C)=O)[C@H](O)/C=C(\C)C[C@@H](OC(=O)/C(=C\C)CO)[C@@H]12, the IC50 (MDA-MB-231) is reported as > 10 µM, the IC50 (Ca-Ski) is reported as > 10 µM and the IC50 (CNE-2) is reported as > 10 µM. The IC50 (HepG2) was > 10 µM.

C=C1C(=O)O[C@@H]2/C=C(/C)[C@@H](OC(C)=O)C[C@@H](O)C(=C)C[C@@H](OC(=O)/C(=C\C)CO)[C@@H]12 was tested, and the IC50 (MDA-MB-231) was > 10 µM, the IC50 (Ca-Ski) was > 10 µM and the IC50 (CNE-2) was > 10 µM. The IC50 (HepG2) was > 10 µM.

C=C1C(=O)O[C@@H]2/C=C(/CO)[C@@H](OC(C)=O)C/C=C(\C)C[C@@H](OC(=O)/C(C)=C/C)[C@@H]12 was tested, and the IC50 (MDA-MB-231) was > 10 µM, the IC50 (Ca-Ski) was > 10 µM and the IC50 (CNE-2) was > 10 µM. For the same molecule, the IC50 (HepG2) was > 10 µM.

With C=C1C(=O)O[C@@H]2/C=C(/CO)[C@@H](OC(C)=O)C[C@@H](O)C(=C)C[C@@H](OC(=O)/C(=C\C)CO)[C@@H]12 the IC50 (MDA-MB-231) was > 10 µM, the IC50 (Ca-Ski) was > 10 µM and the IC50 (CNE-2) was > 10 µM. For the same molecule, the IC50 (HepG2) was > 10 µM.
